Source: ChEMBL document CHEMBL1833899, “Targeting hypoxic tumor cell viability with carbohydrate-based carbonic anhydrase IX and XII inhibitors” (J Med Chem, 2011)
Active and inactive are the calls of the source. The calls are words filed in the database; no cut-off is given here.

How the values were obtained:
[1] = Cytotoxicity against CA9-deficient chinese hamster PS120 cells assessed as cell viability at 100 uM and pH 7.5 after 24 hrs by giemsa staining; format: cell-based, Cricetulus griseus; conditions: ps120, pH 7.5, 24 h
In short: (§1)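 PS120-pev fibroblasts (CCL39-derived, no CA IX) attached, then held 24 h in HCO3−-free DMEM with 30 mM HEPES at pHo 7.5, 10% dialyzed serum, 0.1 mM hypoxanthine and 0.1 mM uridine triphosphate, in CO2/HCO3−-free atmosphere, with compound or DMSO. Then returned to regular medium under 5% CO2 for 7 days; Giemsa staining; scored viable or not viable.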

[2] = Cytotoxicity against CA9-deficient chinese hamster PS120 cells assessed as cell viability at 300 uM and pH 7.5 after 24 hrs by giemsa staining; format: cell-based, Cricetulus griseus; conditions: ps120, pH 7.5, 24 h; in short: as §1
[3] = Cytotoxicity against CA9-deficient chinese hamster PS120 cells assessed as cell viability at 60 uM and pH 7.5 after 24 hrs by giemsa staining; format: cell-based, Cricetulus griseus; conditions: ps120, pH 7.5, 24 h; in short: as §1
[4] = Cytotoxicity against CA9-deficient chinese hamster PS120 cells assessed as cell viability at 30 uM and pH 7.5 after 24 hrs by giemsa staining; format: cell-based, Cricetulus griseus; conditions: ps120, pH 7.5, 24 h; in short: as §1
[5] = target: T1, Carbonic anhydrase 9 (Homo sapiens, UniProt Q16790)
[6] = test system: LS174T; experiment: Reduction in CA9 mRNA level in human LS 174T cells expressing shca9 and tetracyclin repressor under normoxia condition at 60 uM after 48 hrs by Western blot analysis; format: functional, cell-based
[7] = Antiproliferative activity against human LS 174T cells expressing shca9 under hypoxia condition at 60 uM after 3 days by cell counting technique relative to control; format: functional, LS174T
In short: (§2)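 LS174Tr colon carcinoma cells carrying Tet-inducible ca9 shRNA plus nontarget (ctl) or constitutive ca12 shRNA. Tet (1 µg/ml) added 4 days before assay for ca12-silenced cells. 6 x 10^4 cells seeded; 24 h later moved to hypoxia (1% O2) with or without inhibitor (DMSO control). Cells detached and Coulter-counted every 24 h for 3 days; proliferation index = daily count / count at 24 h post-seeding.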

[8] = test system: LS174T; experiment: Reduction in CA9 level in human LS 174T cells expressing shca9 and tetracyclin repressor under hypoxia condition at 60 uM after 48 hrs by Western blot analysis; format: functional, cell-based
In short: (§3)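 Stable LS-shca9/ctl cells kept without Tet for 4 days, then placed in normoxia (21% O2) or hypoxia (1% O2) for 48 h with or without 60 µM compound. Whole-cell SDS lysates (40 µg protein) run on 7.5% SDS-PAGE and immunoblotted with M75 anti-CA IX; Hsp90 as loading control; HRP secondary with ECL detection.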

[9] = test system: LS174T; experiment: Reduction in CA9 mRNA level in human LS 174T cells expressing shca9 and tetracyclin repressor under hypoxia condition at 60 uM after 48 hrs by Western blot analysis; format: functional, cell-based
[10] = target: T1, Carbonic anhydrase 9; conditions: PS120, at 60 µM
[11] = Antiproliferative activity against ca9/ca12 double silenced human LS 174T cells under hypoxia assessed as decrease in cell proliferation at 60 uM after 3 days by cell counting technique relative to control; format: functional, LS174T; set-up: scale not given: the % may be the effect or the level left; in short: as §2
[12] = test system: LS174T; experiment: Reduction in CA9 protein level in human LS 174T cells expressing shca9 and tetracyclin repressor under normoxia condition at 60 uM after 48 hrs by Western blot analysis; format: functional, cell-based; in short: as §3

## NS(=O)(=O)c1ccc(-n2nnc(CS[C@@H]3O[C@H](CO)[C@@H](O)[C@H](O)[C@H]3O)c2I)cc1
[1]
  Activity: Non-toxic
[2]
  Activity: Non-toxic
[3]
  Activity: Non-toxic
[4]
  Activity: Non-toxic
[5]
  Ki: 6.5 nM

## CC(=O)OC[C@H]1O[C@@H](SCc2cn(-c3ccc(S(N)(=O)=O)cc3)nn2)[C@H](OC(C)=O)[C@@H](OC(C)=O)[C@@H]1OC(C)=O
[1]
  Activity: Non-toxic
[3]
  Activity: Non-toxic
[4]
  Activity: Non-toxic

## NS(=O)(=O)c1ccc(-n2nnc(CS[C@@H]3O[C@H](CO)[C@H](O)[C@H](O)[C@H]3O)c2I)cc1
[5]
  Ki: 7.3 nM

## CC(=O)OC[C@H]1O[C@@H](S(=O)(=O)Cc2cn(-c3ccc(S(N)(=O)=O)cc3)nn2)[C@H](OC(C)=O)[C@@H](OC(C)=O)[C@@H]1O[C@H]1O[C@H](COC(C)=O)[C@@H](OC(C)=O)[C@H](OC(C)=O)[C@H]1OC(C)=O
[5]
  Ki: 61.9 nM

## NS(=O)(=O)c1ccc(-n2cc(CS(=O)(=O)[C@@H]3O[C@H](CO)[C@@H](O)[C@H](O)[C@H]3O)nn2)cc1
[1]
  Activity: Non-toxic
[2]
  Activity: Non-toxic
[3]
  Activity: Non-toxic
[4]
  Activity: Non-toxic

## CC(=O)OC[C@H]1O[C@@H](S(=O)(=O)Cc2cn(-c3ccc(S(N)(=O)=O)cc3)nn2)[C@H](OC(C)=O)[C@@H](OC(C)=O)[C@@H]1OC(C)=O
[1]
  Activity: Non-toxic
[2]
  Activity: Non-toxic
[3]
  Activity: Non-toxic
[4]
  Activity: Non-toxic

## NS(=O)(=O)c1ccc(-n2nnc(CS(=O)(=O)[C@@H]3O[C@H](CO)[C@@H](O[C@H]4O[C@H](CO)[C@@H](O)[C@H](O)[C@H]4O)[C@H](O)[C@H]3O)c2I)cc1
[5]
  Ki: 68 nM

## CC(=O)OC[C@H]1O[C@@H](SCc2nnn(-c3ccc(S(N)(=O)=O)cc3)c2I)[C@H](OC(C)=O)[C@@H](OC(C)=O)[C@@H]1OC(C)=O
[1]
  Activity: Toxic
[6]
  Activity: Active
[2]
  Activity: Toxic
[7]
  Activity: 60%
[8]
  Activity: Active
[9]
  Activity: Active
[10]
  inhibition: Active
[3]
  Activity: Non-toxic
[4]
  Activity: Non-toxic
[11]
  Activity: 16%
[12]
  Activity: Active
[5]
  Ki: 6.2 nM

## CC(=O)OC[C@H]1O[C@@H](SCc2nnn(-c3ccc(S(N)(=O)=O)cc3)c2C#CCO)[C@H](OC(C)=O)[C@@H](OC(C)=O)[C@H]1OC(C)=O
[5]
  Ki: 91 nM

## NS(=O)(=O)c1ccc(-n2cc(CS(=O)(=O)[C@@H]3O[C@H](CO)[C@@H](O[C@H]4O[C@H](CO)[C@@H](O)[C@H](O)[C@H]4O)[C@H](O)[C@H]3O)nn2)cc1
[5]
  Ki: 71.2 nM

## NS(=O)(=O)c1ccc(-n2cc(CS[C@@H]3O[C@H](CO)[C@@H](O)[C@H](O)[C@H]3O)nn2)cc1
[1]
  Activity: Non-toxic
[2]
  Activity: Non-toxic
[3]
  Activity: Non-toxic
[4]
  Activity: Non-toxic

## CC(=O)OC[C@H]1O[C@@H](S(=O)(=O)Cc2nnn(-c3ccc(S(N)(=O)=O)cc3)c2I)[C@H](OC(C)=O)[C@@H](OC(C)=O)[C@@H]1O[C@H]1O[C@H](COC(C)=O)[C@@H](OC(C)=O)[C@H](OC(C)=O)[C@H]1OC(C)=O
[5]
  Ki: 99.6 nM

## CC(=O)OC[C@H]1O[C@@H](S(=O)(=O)Cc2nnn(-c3ccc(S(N)(=O)=O)cc3)c2I)[C@H](OC(C)=O)[C@@H](OC(C)=O)[C@@H]1OC(C)=O
[1]
  Activity: Toxic
[2]
  Activity: Toxic
[3]
  Activity: Toxic
[4]
  Activity: Non-toxic
[5]
  Ki: 71 nM

## NS(=O)(=O)c1ccc(-n2nnc(CS(=O)(=O)[C@@H]3O[C@H](CO)[C@H](O)[C@H](O)[C@H]3O)c2I)cc1
[5]
  Ki: 89 nM

## CC(=O)Nc1nnc(S(N)(=O)=O)s1 [ACETAZOLAMIDE]
[1]
  Activity: Non-toxic
[2]
  Activity: Toxic
[3]
  Activity: Non-toxic
[4]
  Activity: Non-toxic

## CC(=O)OC[C@H]1O[C@@H](SCc2nnn(-c3ccc(S(N)(=O)=O)cc3)c2I)[C@H](OC(C)=O)[C@@H](OC(C)=O)[C@H]1OC(C)=O
[5]
  Ki: 95 nM

## NS(=O)(=O)c1ccc(-n2nnc(CS(=O)(=O)[C@@H]3O[C@H](CO)[C@@H](O)[C@H](O)[C@H]3O)c2I)cc1
[1]
  Activity: Non-toxic
[2]
  Activity: Toxic
[3]
  Activity: Non-toxic
[4]
  Activity: Non-toxic
[5]
  Ki: 61 nM

## CC(=O)OC[C@H]1O[C@@H](S(=O)(=O)Cc2nnn(-c3ccc(S(N)(=O)=O)cc3)c2I)[C@H](OC(C)=O)[C@@H](OC(C)=O)[C@H]1OC(C)=O
[5]
  Ki: 97 nM
